Type in all cases: cell-based
In data set [1] the test system is SK-N-BE(2). The experiment in a line: Cytotoxicity against human SKNBE2 cells assessed as reduction in cell viability at 5 to 100 uM incubated for 18 hrs by Cell titer-glo assay. The following applies: dose 5-100 µM. Summed up:
(§1)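 Cells seeded at 1.5 million per 10-cm dish. Next day they were replated at 10,000 cells/well and rested 4 h. Ligand or vehicle (water, ethanol or DMSO, by ligand) was added in dose-response format in quadruplicate. After 18 h, viability was read by CellTiter-Glo luminescence. Data are mean ± s.e.m., generally representative of 2 independent experiments. One-way ANOVA versus vehicle.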
(ATP-based viability assays read luminescence as a measure of living cells.)

A further data set concerns HEK-293T. As to the kind of experiment: Cytotoxicity against human HEK293T cells assessed as reduction in cell viability at 5 to 100 uM incubated for 18 hrs by Cell titer-glo assay. The following applies: dose 5-100 µM. An outline of the steps: as §1
Data set [2] concerns SK-N-BE(2). The experiment in a line: Cytotoxicity against human SKNBE(2) cells assessed as reduction in cell viability at 1.56 to 6.25 microM incubated for 18 hrs by Cell titer-glo assay. As to conditions: dose 1.56-6.25 µM. An outline of the steps:
(§2)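 Cells seeded 1.5 million per 10-cm dish; next day replated at 10,000 cells/well in 384-well format, 4 h, then ligand or vehicle (water, ethanol or DMSO by ligand) added in quadruplicate for 18 h; viability read by CellTiter-Glo luminescence. Mean ± s.e.m. (n=4), generally 2 independent experiments; one-way ANOVA versus vehicle.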

For data set [3], the target named is Nuclear receptor subfamily 4 group A member 2 (Homo sapiens) (UniProt P43354). The experiment in a line: Modulation of full length human Nurr1 expressed in PC12 cells co-transfected with luciferase reporter plasmid harboring NurRE response element assessed as decrease in luciferase activity at 1.56 to 6.25 uM incubated for 18 by luciferase reporter gene assay. As to conditions: PC-12, filed as modulator, dose 1.56-6.25 µM, time 18.0 hrs. Summed up: (§3)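 Cells transfected (Lipofectamine 2000, 18 h) with full-length Nurr1 expression plasmid (2 μg) and 3xNBRE- or 3xNurRE-luciferase reporter (6 μg), no internal control normalisation; replated 10,000 cells/well, 4 h; ligand or vehicle in quadruplicate for 18 h; Britelite Plus luminescence as fold change over vehicle. Mean ± s.e.m. (n=4); one-way ANOVA versus vehicle.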
Nuclear receptor subfamily 4 group A member 2 (Homo sapiens), sequence (P43354 whole entry): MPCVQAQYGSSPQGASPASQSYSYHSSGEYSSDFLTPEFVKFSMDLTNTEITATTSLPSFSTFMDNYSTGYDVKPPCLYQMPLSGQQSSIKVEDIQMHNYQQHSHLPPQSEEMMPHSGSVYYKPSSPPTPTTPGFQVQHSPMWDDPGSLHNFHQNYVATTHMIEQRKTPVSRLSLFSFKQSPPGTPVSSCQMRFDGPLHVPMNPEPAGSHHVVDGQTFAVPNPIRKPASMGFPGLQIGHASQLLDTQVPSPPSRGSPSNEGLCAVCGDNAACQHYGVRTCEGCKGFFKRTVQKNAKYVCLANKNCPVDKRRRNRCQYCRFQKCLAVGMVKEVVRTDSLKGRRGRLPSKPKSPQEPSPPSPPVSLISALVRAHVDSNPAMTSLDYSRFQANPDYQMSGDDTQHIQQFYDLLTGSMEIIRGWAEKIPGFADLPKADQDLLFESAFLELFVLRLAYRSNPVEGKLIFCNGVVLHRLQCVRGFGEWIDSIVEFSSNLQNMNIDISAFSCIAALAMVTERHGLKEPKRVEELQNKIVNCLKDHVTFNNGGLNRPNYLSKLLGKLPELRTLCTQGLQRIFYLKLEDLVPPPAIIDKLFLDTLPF
On the technique in general: A reporter such as luciferase makes a cellular process visible.

Data set [4] has the same target. As to the kind of experiment: Modulation of full length human Nurr1 expressed in HEK293T cells co-transfected with luciferase reporter plasmid harboring NurRE response element assessed as decrease in luciferase activity at 1.56 to 6.25 uM incubated for 18 by luciferase reporter gene assay. The following applies: filed as modulator, dose 1.56-6.25 µM, time 18.0 hrs. An outline of the steps: as §3

Data set [5] shares this target. As to the kind of experiment: Modulation of full length human Nurr1 expressed in SKNBE(2) cells co-transfected with luciferase reporter plasmid harboring NurRE response element assessed as decrease in luciferase activity at 1.56 to 6.25 uM incubated for 18 by luciferase reporter gene assay. As to conditions: SKNBE2, filed as modulator, dose 1.56-6.25 µM, time 18.0 hrs. Summed up:
as §3

For data set [6] the target is unchanged. The experiment in a line: Modulation of full length human Nurr1 expressed in PC12 cells co-transfected with RXRalpha and luciferase reporter plasmid harboring NBRE response element assessed as decrease in luciferase activity at 1.56 to 6.25 uM incubated for 18 by luciferase reporter gene assay. The following applies: PC-12, filed as modulator, dose 1.56-6.25 µM, time 18.0 hrs.

The target is the same in data set [7]. The experiment in a line: Modulation of full length human Nurr1 expressed in HEK293T cells co-transfected with RXRalpha and luciferase reporter plasmid harboring NBRE response element assessed as decrease in luciferase activity at 1.56 to 6.25 uM incubated for 18 by luciferase reporter gene assay. As to conditions: filed as modulator, dose 1.56-6.25 µM, time 18.0 hrs.

Another data set concerns HEK293T. The experiment in a line: Modulation of Gal4-fused VP16 expressed in HEK293T cells co-transfected with UAS repoter gene assessed as decrease in luciferase activity at 1.56 to 6.25 uM incubated for 18 hrs by luciferase reporter gene assay. As to conditions: Human alphaherpesvirus 2, filed as modulator, dose 1.56-6.25 µM. Summed up: (§4)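 Constitutive control: cells transfected (Lipofectamine 2000) with Gal4-VP16 expression plasmid (2 μg) plus 5xUAS-luciferase reporter (2 μg), 18 h; replated 10,000 cells/well, 4 h; ligand or vehicle in quadruplicate for 18 h; luciferase read by Britelite Plus; signal as fold change over vehicle-treated cells. Mean ± s.e.m. (n=4); one-way ANOVA versus vehicle.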

Data set [8] deals with Nuclear receptor subfamily 4 group A member 2 (Homo sapiens) (UniProt P43354). As to the kind of experiment: Modulation of full length human Nurr1 expressed in SKNBE(2) cells co-transfected with RXRalpha and luciferase reporter plasmid harboring NurRE response element assessed as decrease in luciferase activity at 1.56 to 6.25 uM incubated for 18 by luciferase reporter gene assay. As to conditions: SKNBE2, filed as modulator, dose 1.56-6.25 µM, time 18.0 hrs.

Data set [9] has the same target. The experiment in a line: Modulation of full length human Nurr1 expressed in PC12 cells co-transfected with luciferase reporter plasmid harboring NBRE response element assessed as decrease in luciferase activity at 1.56 to 6.25 uM incubated for 18 by luciferase reporter gene assay. As to conditions: PC-12, filed as modulator, dose 1.56-6.25 µM, time 18.0 hrs. Summed up:
as §3

Data set [10] has the same target. The experiment in a line: Modulation of full length human Nurr1 expressed in SKNBE(2) cells co-transfected with luciferase reporter plasmid harboring NBRE response element assessed as decrease in luciferase activity at 1.56 to 6.25 uM incubated for 18 by luciferase reporter gene assay. As to conditions: SKNBE2, filed as modulator, dose 1.56-6.25 µM, time 18.0 hrs. Summed up: as §3

For data set [11], the system named is PC-12. The experiment in a line: Cytotoxicity against rat PC12 cells assessed as reduction in cell viability at 1.56 to 6.25 microM incubated for 18 hrs by Cell titer-glo assay. The following applies: pc-12, 18 h, dose 1.56-6.25 µM. An outline of the steps:
as §2

Data set [12] addresses Nuclear receptor subfamily 4 group A member 2 (Homo sapiens) (UniProt P43354). The experiment in a line: Modulation of full length human Nurr1 expressed in PC12 cells co-transfected with RXRalpha and luciferase reporter plasmid harboring NurRE response element assessed as increase in luciferase activity at 1.56 to 6.25 uM incubated for 18 by luciferase reporter gene assay. As to conditions: PC-12, filed as modulator, dose 1.56-6.25 µM, time 18.0 hrs.

For data set [13] the target is unchanged. As to the kind of experiment: Modulation of full length human Nurr1 expressed in SKNBE(2) cells co-transfected with luciferase reporter plasmid harboring NBRE response element assessed as increase in luciferase activity at 1.56 to 6.25 uM incubated for 18 by luciferase reporter gene assay. As to conditions: SKNBE2, filed as modulator, dose 1.56-6.25 µM, time 18.0 hrs. An outline of the steps:
as §3

The target is the same in data set [14]. As to the kind of experiment: Modulation of full length human Nurr1 expressed in HEK293T cells co-transfected with luciferase reporter plasmid harboring NBRE response element assessed as increase in luciferase activity at 1.56 to 6.25 uM incubated for 18 by luciferase reporter gene assay. As to conditions: filed as modulator, dose 1.56-6.25 µM, time 18.0 hrs. An outline of the steps: as §3

Data set [15] shares this target. The experiment in a line: Modulation of full length human Nurr1 expressed in PC12 cells co-transfected with RXRalpha and luciferase reporter plasmid harboring NBRE response element assessed as increase in luciferase activity at 1.56 to 6.25 uM incubated for 18 by luciferase reporter gene assay. As to conditions: PC-12, filed as modulator, dose 1.56-6.25 µM, time 18.0 hrs.

The subject of data set [16] is PC-12. As to the kind of experiment: Modulation of Gal4-fused VP16 expressed in PC12 cells co-transfected with UAS repoter gene assessed as decrease in luciferase activity at 1.56 to 6.25 uM incubated for 18 hrs by luciferase reporter gene assay. As to conditions: Human alphaherpesvirus 2, filed as modulator, dose 1.56-6.25 µM. An outline of the steps: as §4
Data set [17] addresses Nuclear receptor subfamily 4 group A member 2 (Homo sapiens) (UniProt P43354). As to the kind of experiment: Modulation of full length human Nurr1 expressed in SKNBE(2) cells co-transfected with RXRalpha and luciferase reporter plasmid harboring NBRE response element assessed as increase in luciferase activity at 1.56 to 6.25 uM incubated for 18 by luciferase reporter gene assay. The following applies: SKNBE2, filed as modulator, dose 1.56-6.25 µM, time 18.0 hrs.

The target is the same in data set [18]. As to the kind of experiment: Modulation of full length human Nurr1 expressed in PC12 cells co-transfected with luciferase reporter plasmid harboring NurRE response element assessed as increase in luciferase activity at 1.56 to 6.25 uM incubated for 18 by luciferase reporter gene assay. As to conditions: PC-12, filed as modulator, dose 1.56-6.25 µM, time 18.0 hrs. An outline of the steps: as §3

Structures are written as SMILES. Active and inactive are the calls of the source. No cut-off for these calls is given here.

For the compound `CCCCCCCC(=O)c1c(O)cc(O)cc1CC(=O)OCC` [CYTOSPORONE B], the Activity entry with SK-N-BE(2) [1] and in the data set on HEK-293T was “Toxic” throughout.
Take `CC1=C(O)C(=O)C=C2C1=CC=C1[C@@]2(C)CC[C@@]2(C)[C@@H]3C[C@](C)(C(=O)O)CC[C@]3(C)CC[C@]12C` [CELASTROL]: the Activity result in the data set with SK-N-BE(2) [2] and in the data set with PC-12 [11] was “Toxic” each time. Further, the outcome (in [3]; in [4]; in data set [5]; in data set [6]; in data set [7]; with HEK293T) was Active. In addition, the outcome in data set [8], in [9], in data set [10], in data set [12], in data set [13] and in [14] was Active. Also, the outcome (in data set [15]; in the data set on PC-12 [16]; in data set [17]; in data set [18]) was Active.

Source of the values: ChEMBL document CHEMBL5030505, “Assessment of NR4A Ligands That Directly Bind and Modulate the Orphan Nuclear Receptor Nurr1” (J Med Chem, 2020).
